Screens (PubChem BioAssay)
The list is not random: actives were taken first. Their share in the collection is about 3.3%.
HTR1A agonist = activates the human 5-HT1a serotonin receptor; P08908; CHO 5-HT1a Ga15 NFAT-bla reporter, FRET ratio; 0% basal, 100% maximal reference agonist; activation, % at 10 µM; 65,000 compounds, 0.56% hits; AID 567;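 active = activation above the screen-wide mean activation plus 3 SD, cut at about 19% in these data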
Target sequence (P08908 whole entry, looked up): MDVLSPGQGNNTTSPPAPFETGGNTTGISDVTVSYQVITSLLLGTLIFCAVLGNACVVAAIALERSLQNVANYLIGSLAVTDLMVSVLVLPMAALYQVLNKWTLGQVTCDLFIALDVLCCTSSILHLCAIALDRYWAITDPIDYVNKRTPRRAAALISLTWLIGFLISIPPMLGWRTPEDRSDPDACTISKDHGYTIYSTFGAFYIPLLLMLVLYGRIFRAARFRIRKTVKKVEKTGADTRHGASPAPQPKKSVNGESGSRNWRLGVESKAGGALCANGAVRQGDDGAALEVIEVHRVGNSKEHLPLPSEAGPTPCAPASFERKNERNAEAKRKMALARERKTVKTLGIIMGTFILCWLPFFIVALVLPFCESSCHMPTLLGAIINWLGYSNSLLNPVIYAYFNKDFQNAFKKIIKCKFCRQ
Jurkat viability = cytotoxic compounds reducing Jurkat cell viability; Jurkat E6.1 viability, ATP luminescence, 48 h; 56,000 compounds, 1.2% hits; AID 463; inhibition, % at 4 µM;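 active = inhibition above the mean inhibition of all tested compounds plus 3 SD, cut at about 28% in these data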
5HT1E antag = 5-HT1E (human) receptor antagonism; inhibition, % at 6 µM; 65,000 compounds, 0.99% hits; P28566; AID 571; CHO 5-HT1E Ga15 NFAT-bla reporter, FRET, antagonist;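 active = inhibition above a set limit, the mean inhibition across every tested compound plus 3 SD, cut at about 29% in these data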;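 also: signal is the 460 over 535 nm emission ratio of beta-lactamase substrate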
HEK293 NFkB inh = inhibitors of the PMA/ionomycin-induced NF-kB reporter in HEK293 cells | HEK-293 NF-kB luciferase reporter, luminescence | inhibition, % at 3 µM | 62,000 compounds, 0.21% hits;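 active = inhibition above the mean of all tested compounds plus 3 SD, cut at about 40% in these data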
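System – HEK-293 cells with stable firefly luciferase reporter driven by four HIV NF-kB elements · Doses – one dose, 3 µM · Schedule – 1 h compound pre-incubation, 16 h PMA/ionomycin at 37 °C · Technique – luminescence from luciferase substrate reagent · Measure – percent inhibition normalized per plate to DMSO and reference-inhibitor controls · Replicates – tested once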
HTR1E agonist = agonists of human 5-HT1E serotonin receptor; CHO 5-HT1E Ga15 NFAT-bla reporter, FRET; 0% DMSO wells, 100% control agonist wells; activation, % at 6 µM; 65,000 compounds, 0.69% hits; AID 574;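 active = activation above a set limit, the screen-wide mean activation plus 3 SD, cut at about 8.5% in these data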
5-HT1A blocker = antagonists of human 5-HT1a serotonin receptor; P08908; CHO 5-HT1a Ga15 NFAT-bla reporter, antagonist mode; inhibition, % at 10 µM; 62,000 compounds, 0.68% hits;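 active = inhibition above the mean of all tested compounds plus 3 SD, cut at about 43% in these data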;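 also: receptor stimulated by 5-CT agonist at 100 nM near EC80; beta-lactamase reporter measured by ratiometric fluorescence of a cleavable substrate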
Hits are given with their value; n = inactive; x = no result given.

SMILES	HTR1A agonist	Jurkat viability	5HT1E antag	HEK293 NFkB inh	HTR1E agonist	5-HT1A blocker
OCc1nc2ccccc2n1C/C=C/c1ccccc1	n	n	n	n	n	n
COC(=O)c1cc(CC(=O)c2ccc(O)cc2O)c(C)o1	284	n	n	n	n	n
COC(=O)CCCCC(=O)C1C(=O)CC(C)(C)C(C(=O)OC)C1=O (configuration not stated)	24.0	n	n	n	n	n
CSc1ncc(Cl)c(C(=O)C(C#N)c2nc3c(C)cc(C)cc3c(=O)[nH]2)n1 (configuration not stated)	n	n	n	n	n	n
Cc1onc(-c2ccccc2)c1C(=O)Nc1ccccc1N1CCOCC1	n	n	n	n	n	n
CCC(=O)N1CCc2cc(OC)c(OC)cc2C1COc1ccc(C(=O)OC)cc1 (configuration not stated)	n	x	37	n	n	n
O=C(NCCN1CCOCC1)c1cc2c(=O)n3ccccc3nc2n1Cc1ccccc1	n	n	n	n	n	n
Cc1cccc(N2CCN(CCNC(=O)c3cc4c(s3)CS(=O)(=O)C4)CC2)c1C	37	x	n	n	13	n
CN(C)c1ccnc(NCc2ccccc2)c1C#N	20.3	n	n	n	n	n
Nc1ccc2oc3ncccc3c(=O)c2c1	n	x	n	x	n	x
C=CCOc1cccc(C2C(C(=O)c3ccco3)=C(O)C(=O)N2CCN(CC)CC)c1 (configuration not stated)	20.4	n	n	n	n	n
Cc1cc(S(=O)(=O)Nc2cccc(O)c2)c(C)s1	n	n	n	n	n	n
CCc1nc2ccccc2c(C(=O)OCC(=O)NCCCN2CCCC2=O)c1C	n	n	n	n	n	n
Cc1ccc(-c2nnn(CC(=O)N(Cc3cccs3)C(C(=O)NC3CCCC3)c3ccco3)n2)o1 (configuration not stated)	n	n	n	n	n	n
COc1cccc(Oc2cnc(N)nc2-c2ccc(OC)cc2O)c1	n	91	n	43	n	n
Cc1cccc(NC(=O)C2CCCN(C(=O)Nc3ccccc3)C2)c1C (configuration not stated)	n	n	n	n	88	n
N#Cc1nc(COc2ccccc2)oc1N1CCC(Cc2ccccc2)CC1	n	n	n	n	n	49
Cc1ccc(C2c3c(-c4ccccc4O)n[nH]c3C(=O)N2Cc2ccncc2)cc1 (configuration not stated)	n	86	n	n	n	n
Cc1cc(/C=N/n2cnnc2)c(C)n1-c1ccc(Cl)cc1Cl	n	n	40	n	n	n
COc1ccc(-c2cc(C(=O)N3CCN(C(c4ccccc4)c4ccccc4)CC3)no2)cc1	n	n	n	n	n	44
CCNc1nc(Oc2ccccc2)nc(OC(C)C(=O)OCC)n1 (configuration not stated)	n	x	n	x	n	x
Cc1sc2ncnc(Sc3nnnn3-c3ccccc3)c2c1C	n	n	n	n	n	n
COc1ccc(C(O)C(CN2CCOCC2)c2ccccc2)cc1F (configuration not stated)	n	n	n	n	n	n
Cc1nc(N)sc1-c1nnc(SCC(=O)Nc2nccs2)n1C	n	n	n	n	n	n
COC(=O)c1[nH]c2c(c1C)C(=O)CC(c1ccccc1)C2 (configuration not stated)	n	98	68	44	n	55
SMILES	HTR1A agonist	Jurkat viability	5HT1E antag	HEK293 NFkB inh	HTR1E agonist	5-HT1A blocker
COc1ccc2[nH]c(C)c(CCN3C(=O)OC(C)(C)C3(C)O)c2c1 (configuration not stated)	n	n	n	n	n	n
CCN(CC)c1nc(Nc2ccc(Cl)cc2)nc(OCC#N)n1	n	n	33	n	n	n
CC(=O)NC1C(=O)N(CCc2ccccc2)c2ccccc21 (configuration not stated)	n	n	n	n	14	n
COC1(c2cc(-c3ccccc3)nc(N)n2)CCCCC1	n	n	n	n	n	n
CSc1nc2[nH]c3c(c2c2nnnn12)CCCC3	n	x	35.8	x	n	x
CCCCC(c1nnnn1C1CCCC1)N1CCN(C2CCCCC2)CC1 (configuration not stated)	n	n	n	n	n	50
C=CCOc1ccc(C2C(C(=O)c3ccco3)=C(O)C(=O)N2Cc2cccnc2)cc1 (configuration not stated)	n	n	n	n	n	n
CN1CCN(C(=O)Cn2c(=O)oc3cc(S(=O)(=O)NCc4ccccc4)ccc32)CC1	n	n	n	n	n	n
Cc1c(C(=O)OCC2CCCO2)[nH]c2c1C(=O)CC(c1ccco1)C2 (configuration not stated)	n	78	n	n	n	n
Cc1ccc(-n2c(SCC(N)=O)nnc2-c2cccnc2)c(C)c1	n	n	n	n	n	n
COC(=O)C1=CN(C(C)C)C=C(C(=O)OC)C1c1cccc(OC)c1	23	n	n	n	n	n
O=C(c1ccco1)N(Cc1cc2ccccc2[nH]c1=O)C1CCCCC1	n	n	n	n	n	n
COc1cccc(C(=O)Nc2ncc3c(n2)CC(c2ccc(OC)cc2OC)CC3=O)c1 (configuration not stated)	n	43	n	n	n	n
CCOC(=O)c1c(C)c(C(=O)Nc2ccc(N(C)C)cc2)c(C)n1CC	n	58.7	n	n	n	n
COC(=O)c1ccccc1OC(=O)c1ccc(Br)o1	n	n	n	n	n	n
CCOC(=O)c1cc2sccc2n1CC(=O)c1ccc2c(c1)OCCO2	n	n	n	n	22	n
CCn1c(SCC(=O)c2cc(OC)ccc2OC)nnc1C1CC1	n	n	n	n	n	n
COc1ccc(C2C=C(c3ccccc3)Nc3nc(CCCO)nn32)cc1 (configuration not stated)	n	n	n	n	n	n
O=C(c1cnn2c(C(F)(F)F)cc(-c3ccc(Br)cc3)nc12)N1CCOCC1	n	n	n	n	n	n
CCCCc1ccc(Nc2nc(CCC)cc(=O)[nH]2)cc1	n	n	n	n	n	45
COC(=O)c1cc2sc(Cl)cc2n1CC(=O)Nc1cccc(SC)c1	n	n	n	n	n	48
CCc1nc(C)cc(N)c1OCc1ccccc1	n	n	n	n	n	n
COc1ccc(S(=O)(=O)Cc2ccccc2)cc1N	n	n	n	n	n	n
CCc1ccc2oc(-c3cc(N)cc(C)c3O)nc2c1	n	46.8	n	n	n	n
Cc1cccc(N=c2oc3cc(O)ccc3cc2C(N)=O)c1	63.6	n	n	n	24.1	n
SMILES	HTR1A agonist	Jurkat viability	5HT1E antag	HEK293 NFkB inh	HTR1E agonist	5-HT1A blocker
CC1(C)Cc2c(C#N)c(NCCc3ccccc3)nc(-c3ccco3)c2CO1	49.5	x	n	x	9.1	x
O=C(CN(C(=O)CSc1nnc(COc2ccccc2)o1)c1ccc(F)cc1)NC1CCCC1	40	n	n	n	n	n
CC(=O)C(Sc1nn(C)c(=S)s1)C(=O)Nc1ccccc1 (configuration not stated)	n	n	n	n	n	n
Cc1nc(NCCNC(=O)c2ccco2)c2c(C)c(C)sc2n1	n	n	32	n	n	n
CCCCOc1ccc(C(=O)Nc2ccncc2)cc1	n	91	n	n	n	n
Nc1ccc(S(=O)(=O)N2CCCc3ccccc32)cc1	n	n	n	n	n	n
CCOC(=O)C1CCN(c2ncnc3c2cnn3-c2ccccc2)CC1	30.1	n	n	n	n	n
